Test results taken from article PMC5788303 (Journal of medicinal chemistry, 2017).
Each block holds one compound with its values, some of them ahead of it.

Legend:
[1] = In situ mouse brain perfusion; assay type: in vivo
In short: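 Adult male mice, 25 ± 5 g, anaesthetised with i.p. ketamine 120 mg/kg plus xylazine. Right external carotid ligated; right common carotid cannulated with a 100 IU/mL heparin-filled catheter. Perfused with 100 μM test compound at 37 °C and 2.5 mL/min for 60 s, then washed 2 s with 4 °C drug-free buffer. Brain level measured (detection limit 5 pmol/g).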

native KA receptors = assay: Radioligand binding at native KA receptors; conditions: [3H]KA, rat synaptosomes
In short: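 Native kainate receptors in rat brain synaptosomes were labelled with [3H]KA, and displacement by the test compound was measured. IC50 and Ki values were derived from the binding data.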

native AMPA receptors = assay: Radioligand binding at native AMPA receptors; conditions: read-out: AMPA IC50; [3H]AMPA, rat synaptosomes
In short: (§1)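 Native receptors in rat brain synaptosomes: AMPA labelled with [3H]AMPA, KA with [3H]KA, NMDA with [3H]CGP-39653. Recombinant homomeric rat GluK1-3 labelled with [3H]KA. IC50 and Ki values derived from displacement data.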

iGluRs = assay: Binding affinity at iGluRs; design: species or system rat; conditions: native iGluRs and homomeric GluK1-3
In short: as §1

GluN1/GluN2B = GluN1/GluN2B (Rattus norvegicus, UniProt Q00960); assay: Two-electrode voltage-clamp electrophysiology, Xenopus oocytes, GluN1/GluN2B; assay type: biochemical; conditions: 100 μM glycine and 3 μM Glu
In short: (§2)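 Rat GluN1 and GluN2A-D cRNAs injected 1:2 into Xenopus oocytes, held at 18 °C in Barth's solution. Recorded at room temperature 2–6 days later in 90 mM NaCl, 1 mM KCl, 10 mM HEPES, 0.5 mM BaCl2, 0.01 mM EDTA (pH 7.4), −40 mV. Currents evoked by 100 μM glycine plus Glu: 10 μM (2A), 3 μM (2B, 2C), 1 μM (2D). Per-oocyte Hill fits, mean ± SEM.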

GluN1/GluN2A = GluN1/GluN2A (Rattus norvegicus, UniProt Q00959); assay: Two-electrode voltage-clamp electrophysiology, Xenopus oocytes, GluN1/GluN2A; assay type: biochemical; conditions: 100 μM glycine and 10 μM Glu
In short: as §2

GluN1/GluN2D = GluN1/GluN2D (Rattus norvegicus, UniProt Q62645); assay: Two-electrode voltage-clamp electrophysiology, Xenopus oocytes, GluN1/GluN2D; assay type: biochemical; conditions: 100 μM glycine and 1 μM Glu
In short: as §2

[2] = tested on: NMDA receptors in murine HCC cells; assay: Calcium imaging of NMDA-induced Ca2+ transients in murine HCC cells; assay type: cell-based, mouse; conditions: 150 μM NMDA
Slc7a5 (Lat1) = assay: Transporter protein expression by SRM/MRM LC-MS/MS, Slc7a5; assay type: cell-based, mouse; conditions: 10 μM, 48 h, HCC cell crude membrane fraction
Slc2a1 (Glut1) = assay: Transporter protein expression by SRM/MRM LC-MS/MS, Slc2a1; assay type: cell-based, mouse; conditions: 10 μM, 48 h, HCC cell crude membrane fraction
Abcb1 (Pgp) = assay: Transporter protein expression by SRM/MRM LC-MS/MS, Abcb1; assay type: cell-based, mouse; conditions: 10 μM, 48 h, HCC cell crude membrane fraction
Abcc2 (Mrp2) = assay: Transporter protein expression by SRM/MRM LC-MS/MS, Abcc2; assay type: cell-based, mouse; conditions: 10 μM, HCC cell crude membrane fraction
[3] = In vivo pharmacokinetics in mice, 10 mg/kg i.p.; design: species or system mouse
Abcg2 (Bcrp) = assay: Transporter protein expression by SRM/MRM LC-MS/MS, Abcg2; assay type: cell-based, mouse; conditions: 10 μM, 48 h, HCC cell crude membrane fraction
GluN1/GluN2C = GluN1/GluN2C (Rattus norvegicus, UniProt Q00961); assay: Two-electrode voltage-clamp electrophysiology, Xenopus oocytes, GluN1/GluN2C; assay type: biochemical; conditions: 100 μM glycine and 3 μM Glu
In short: as §2

Abcc4 (Mrp4) = assay: Transporter protein expression by SRM/MRM LC-MS/MS, Abcc4; assay type: cell-based, mouse; conditions: 10 μM, 48 h, HCC cell crude membrane fraction
native NMDA receptors = assay: Radioligand binding at native NMDA receptors; design: species or system rat; conditions: compared with 1l / 1n
mouse HCC cells = assay: Anti-proliferative activity in vitro; assay type: cell-based; conditions: 72 h
In short: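 Mouse Nras-driven p53−/− HCC cells in DMEM with 2 mM L-glutamine, 10% heat-inactivated FBS and penicillin/streptomycin. Cells seeded at 2×10^4/well on collagen-coated plates and used one day later. Test compound given at 0.1–200 μM, or at 1, 2.5, 5 and 10 μM with or without a 100 μM second test compound, for 72 h with daily medium change. Viability read by resazurin fluorescence (ex 560/em 590 nm). IC50 by nonlinear regression, mean ± SEM.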

GluN1/GluN2B, sequence (Q00960 27-1482, other chains not shown): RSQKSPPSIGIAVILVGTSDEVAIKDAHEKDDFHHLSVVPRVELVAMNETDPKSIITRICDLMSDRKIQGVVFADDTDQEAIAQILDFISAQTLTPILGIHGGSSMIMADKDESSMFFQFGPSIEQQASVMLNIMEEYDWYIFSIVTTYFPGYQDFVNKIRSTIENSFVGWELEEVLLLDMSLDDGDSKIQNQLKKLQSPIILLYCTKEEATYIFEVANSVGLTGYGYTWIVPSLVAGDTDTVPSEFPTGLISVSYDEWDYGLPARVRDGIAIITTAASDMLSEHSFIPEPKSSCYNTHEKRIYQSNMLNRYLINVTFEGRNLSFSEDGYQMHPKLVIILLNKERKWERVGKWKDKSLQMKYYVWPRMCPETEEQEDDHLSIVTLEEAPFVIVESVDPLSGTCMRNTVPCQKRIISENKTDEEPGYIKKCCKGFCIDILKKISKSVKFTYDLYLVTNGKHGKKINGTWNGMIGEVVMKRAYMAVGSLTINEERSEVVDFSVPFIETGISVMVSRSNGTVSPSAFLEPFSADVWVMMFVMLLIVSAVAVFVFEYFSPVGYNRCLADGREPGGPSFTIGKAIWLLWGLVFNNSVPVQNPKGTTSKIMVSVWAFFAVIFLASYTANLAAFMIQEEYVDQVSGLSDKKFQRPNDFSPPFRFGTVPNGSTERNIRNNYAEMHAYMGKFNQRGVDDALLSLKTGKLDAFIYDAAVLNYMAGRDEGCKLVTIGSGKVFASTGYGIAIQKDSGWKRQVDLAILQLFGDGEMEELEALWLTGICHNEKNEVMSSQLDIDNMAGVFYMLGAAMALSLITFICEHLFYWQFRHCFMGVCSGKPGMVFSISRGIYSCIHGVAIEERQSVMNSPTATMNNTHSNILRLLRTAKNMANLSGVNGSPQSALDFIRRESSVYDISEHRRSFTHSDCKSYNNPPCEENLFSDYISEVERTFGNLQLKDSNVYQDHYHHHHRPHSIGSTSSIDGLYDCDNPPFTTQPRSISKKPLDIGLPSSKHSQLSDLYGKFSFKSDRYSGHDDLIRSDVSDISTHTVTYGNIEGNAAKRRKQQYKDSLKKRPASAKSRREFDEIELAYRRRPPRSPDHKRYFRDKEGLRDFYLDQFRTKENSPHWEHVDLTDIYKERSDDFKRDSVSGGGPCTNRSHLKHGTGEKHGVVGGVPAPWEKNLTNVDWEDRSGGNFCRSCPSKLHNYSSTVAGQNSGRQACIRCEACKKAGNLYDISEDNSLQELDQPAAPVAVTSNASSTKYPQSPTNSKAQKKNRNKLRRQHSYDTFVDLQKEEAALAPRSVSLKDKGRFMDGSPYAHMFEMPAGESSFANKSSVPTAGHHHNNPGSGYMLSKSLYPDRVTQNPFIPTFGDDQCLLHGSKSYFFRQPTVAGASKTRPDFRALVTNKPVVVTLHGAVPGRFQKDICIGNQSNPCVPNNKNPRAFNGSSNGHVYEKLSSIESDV
GluN1/GluN2A, sequence (Q00959 23-1464, other chains not shown): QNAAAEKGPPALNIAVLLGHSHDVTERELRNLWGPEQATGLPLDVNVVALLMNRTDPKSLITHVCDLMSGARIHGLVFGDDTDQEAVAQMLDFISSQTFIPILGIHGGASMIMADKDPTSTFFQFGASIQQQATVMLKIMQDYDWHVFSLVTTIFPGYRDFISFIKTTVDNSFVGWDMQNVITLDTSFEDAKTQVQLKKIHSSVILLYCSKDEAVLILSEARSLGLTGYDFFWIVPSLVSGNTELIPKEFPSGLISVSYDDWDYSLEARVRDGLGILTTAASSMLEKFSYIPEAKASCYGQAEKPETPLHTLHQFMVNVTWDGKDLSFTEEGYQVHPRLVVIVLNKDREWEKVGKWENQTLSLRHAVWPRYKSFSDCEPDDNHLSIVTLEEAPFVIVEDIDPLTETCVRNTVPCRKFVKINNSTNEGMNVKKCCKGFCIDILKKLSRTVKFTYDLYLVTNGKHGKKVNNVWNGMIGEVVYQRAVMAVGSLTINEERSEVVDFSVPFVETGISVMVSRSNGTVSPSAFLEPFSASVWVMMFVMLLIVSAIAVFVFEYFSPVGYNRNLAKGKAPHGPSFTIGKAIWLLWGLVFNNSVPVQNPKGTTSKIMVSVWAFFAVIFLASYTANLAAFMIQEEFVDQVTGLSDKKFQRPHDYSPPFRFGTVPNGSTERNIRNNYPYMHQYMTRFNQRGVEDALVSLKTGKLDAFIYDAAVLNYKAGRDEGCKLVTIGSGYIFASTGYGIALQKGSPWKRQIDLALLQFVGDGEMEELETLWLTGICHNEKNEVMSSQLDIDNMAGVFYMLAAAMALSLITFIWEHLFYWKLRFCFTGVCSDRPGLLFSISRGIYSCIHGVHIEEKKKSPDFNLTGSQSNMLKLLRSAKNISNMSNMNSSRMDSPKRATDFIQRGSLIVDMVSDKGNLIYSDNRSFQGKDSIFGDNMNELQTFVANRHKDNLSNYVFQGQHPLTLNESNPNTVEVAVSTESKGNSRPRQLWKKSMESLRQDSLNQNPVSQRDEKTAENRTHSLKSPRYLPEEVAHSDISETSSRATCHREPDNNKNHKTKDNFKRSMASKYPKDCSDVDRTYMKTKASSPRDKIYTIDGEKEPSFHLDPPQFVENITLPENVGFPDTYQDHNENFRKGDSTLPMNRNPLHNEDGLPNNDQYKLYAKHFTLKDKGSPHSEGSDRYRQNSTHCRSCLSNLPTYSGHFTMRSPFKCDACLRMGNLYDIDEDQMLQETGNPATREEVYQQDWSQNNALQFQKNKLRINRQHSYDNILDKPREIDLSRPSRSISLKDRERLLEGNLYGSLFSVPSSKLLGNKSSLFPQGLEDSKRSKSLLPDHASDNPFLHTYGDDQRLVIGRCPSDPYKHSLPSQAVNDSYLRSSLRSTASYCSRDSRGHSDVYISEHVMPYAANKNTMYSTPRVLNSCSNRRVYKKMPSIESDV
GluN1/GluN2D, sequence (Q62645 28-1323, other chains not shown): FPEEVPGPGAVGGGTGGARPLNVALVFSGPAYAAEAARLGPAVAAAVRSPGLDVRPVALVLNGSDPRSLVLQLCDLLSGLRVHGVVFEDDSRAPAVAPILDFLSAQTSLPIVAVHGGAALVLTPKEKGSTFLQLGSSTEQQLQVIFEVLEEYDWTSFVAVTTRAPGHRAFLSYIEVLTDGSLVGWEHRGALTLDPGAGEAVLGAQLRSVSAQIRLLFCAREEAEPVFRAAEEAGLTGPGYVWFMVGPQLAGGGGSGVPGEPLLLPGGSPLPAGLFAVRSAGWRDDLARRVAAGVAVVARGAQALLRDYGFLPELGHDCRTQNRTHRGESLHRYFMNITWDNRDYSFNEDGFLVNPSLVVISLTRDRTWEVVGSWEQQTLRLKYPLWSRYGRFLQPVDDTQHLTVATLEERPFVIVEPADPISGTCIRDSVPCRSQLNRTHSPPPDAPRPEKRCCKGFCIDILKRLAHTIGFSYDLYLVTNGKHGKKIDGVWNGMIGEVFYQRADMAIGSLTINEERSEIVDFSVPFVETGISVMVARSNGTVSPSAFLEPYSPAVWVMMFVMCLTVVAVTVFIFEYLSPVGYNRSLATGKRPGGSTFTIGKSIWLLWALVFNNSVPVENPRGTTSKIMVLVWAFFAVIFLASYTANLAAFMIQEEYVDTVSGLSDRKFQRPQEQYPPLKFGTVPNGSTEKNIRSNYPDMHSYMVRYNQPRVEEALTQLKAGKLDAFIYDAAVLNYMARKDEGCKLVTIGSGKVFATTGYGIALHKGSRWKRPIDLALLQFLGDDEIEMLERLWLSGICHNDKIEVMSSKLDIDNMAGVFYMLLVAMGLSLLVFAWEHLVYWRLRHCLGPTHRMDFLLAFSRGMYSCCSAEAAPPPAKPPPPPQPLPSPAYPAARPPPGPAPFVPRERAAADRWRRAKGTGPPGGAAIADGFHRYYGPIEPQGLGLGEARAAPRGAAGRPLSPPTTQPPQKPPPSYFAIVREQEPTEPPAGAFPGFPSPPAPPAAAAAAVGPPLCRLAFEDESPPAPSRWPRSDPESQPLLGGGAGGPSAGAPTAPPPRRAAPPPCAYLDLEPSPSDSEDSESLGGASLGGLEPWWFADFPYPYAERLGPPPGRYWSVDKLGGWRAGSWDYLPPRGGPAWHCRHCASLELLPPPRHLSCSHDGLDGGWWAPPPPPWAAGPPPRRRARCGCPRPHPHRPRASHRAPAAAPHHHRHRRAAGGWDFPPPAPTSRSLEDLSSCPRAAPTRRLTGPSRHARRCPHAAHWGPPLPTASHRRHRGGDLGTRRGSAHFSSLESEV

SMILES: Cl.O=C(O)[C@H]1NCC[C@@H]1c1cccc(C(F)(F)F)c1 [1e, (2S,3R)-2-Carboxy-3-(3-(trifluoromethyl)phenyl)pyrrolidin-1-ium chloride]
KA IC50 (native KA receptors): >100 µM
IC50 (native AMPA receptors): > 100 µM

SMILES: Cl.N#Cc1cccc([C@H]2CCN[C@@H]2C(=O)O)c1 [1g, (2S,3R)-3-(3-Cyanophenyl)pyrrolidine-2-carboxylic acid hydrochloride]
KA IC50 (native KA receptors): >100 µM
IC50 (native AMPA receptors): > 100 µM

SMILES: O=C(O)[C@H]1NCC[C@@H]1c1ccc(O)c(O)c1 [1j, (2S,3R)-3-(3,4-Dihydroxyphenyl)pyrrolidine-2-carboxylic acid]
KA IC50 (native KA receptors): >100 µM
IC50 (native AMPA receptors): > 100 µM

SMILES: O=C(O)c1cc([C@H]2CCN[C@@H]2C(=O)O)ccc1F [1k, (2S,3R)-2-Carboxy-3-(3-carboxy-4-fluorophenyl)pyrrolidin-1-ium chloride]
IC50 (native AMPA receptors): > 100 µM

SMILES: Cl.O=C(O)c1cc([C@H]2CCN[C@@H]2C(=O)O)ccc1Cl [1l, (2S,3R)-3-(3-Carboxy-4-chlorophenyl)pyrrolidine-2-carboxylic acid hydrochloride]
brain concentration following perfusion ([1]; perfusion with 100 μM of the compound, detection limit of analytical method): < 5 pmol/g
nH (Hillslope) (GluN1/GluN2B): 1.3
KA IC50 (native KA receptors): >100 µM
nH (Hillslope) (GluN1/GluN2A): 1.3
nH (Hillslope) (GluN1/GluN2D): 1.3
inhibition of NMDA-induced intracellular Ca2+ transients ([2]; compound at 25 and 41 μM): inhibit NMDA activation significantly
Slc7a5 (Lat1) protein expression level (Slc7a5 (Lat1)): 5.72± 1.61 fmol/μg of total protein
Slc2a1 (Glut1) protein expression level (Slc2a1 (Glut1)): 13.2± 0.53 fmol/μg of total protein
Abcb1 (Pgp) protein expression level (Abcb1 (Pgp)): 0.39± 0.06 fmol/μg of total protein
Abcc2 protein expression (Abcc2 (Mrp2)): below the lower limit of quantification
changes in the behavior of the mice after injection ([3]; 10 mg/kg i.p.): no observable changes in the behavior
brain concentration ([3]; 30 min after 10 mg/kg i.p.): 0.3 nmol/g
brain concentration ([3]; 60 min after 10 mg/kg i.p.): 0.1 nmol/g
IC50 (native AMPA receptors): > 100 µM
Abcg2 (Bcrp) protein expression level (Abcg2 (Bcrp)): 1.24± 0.13 fmol/μg of total protein
nH (Hillslope) (GluN1/GluN2C): 1.0
Abcc4 (Mrp4) protein expression level (Abcc4 (Mrp4)): 0.27 ± 0.04 fmol/μg of total protein

SMILES: Cc1ccc([C@H]2CCN[C@@H]2C(=O)O)cc1C(=O)O.Cl [1m, (2S,3R)-3-(3-Carboxy-4-methylphenyl)pyrrolidine-2-carboxylic acid hydrochloride]
KA IC50 (native KA receptors): >100 µM
IC50 (native AMPA receptors): > 100 µM
drop in binding affinity for native NMDA receptors (native NMDA receptors): 30 fold

SMILES: Cl.O=C(O)c1cc([C@H]2CCN[C@@H]2C(=O)O)ccc1Br [1n, (2S,3R)-3-(3-Carboxy-4-bromophenyl)pyrrolidine-2-carboxylic acid hydrochloride]
KA IC50 (native KA receptors): >100 µM
IC50 (native AMPA receptors): > 100 µM

SMILES: N[C@H](CCCP(=O)(O)O)C(=O)O [D-AP5, reference compound]
inhibition of NMDA-induced intracellular Ca2+ transients ([2]; compound at 20 μM): inhibit NMDA activation significantly

SMILES: CNC(=O)c1cc(Oc2ccc(NC(=O)Nc3ccc(Cl)c(C(F)(F)F)c3)cc2)ccn1 [sorafenib]
IC50 (mouse HCC cells; read-out: IC50 on HCC cell viability): 7.4 ± 1.7 µM
viability at 1 µM (mouse HCC cells; read-out: cell viability): 88 ± 3%
viability at 2.5 µM (mouse HCC cells; read-out: cell viability): 82 ± 3%
viability at 5 µM (mouse HCC cells; read-out: cell viability): 72 ± 1%
viability at 10 µM (mouse HCC cells; read-out: cell viability): 31 ± 2%

The next lines start with the values.

BBB penetration ([1]; mouse in situ brain perfusion): does not penetrate the BBB
SMILES: O=C(O)c1cccc([C@H]2CCN[C@@H]2C(=O)O)c1 [1a, (2S,3R)-3-(3-Carboxyphenyl)pyrrolidine-2-Carboxylic Acid]

KA IC50 (native KA receptors): >100 µM
IC50 (native AMPA receptors): > 100 µM
SMILES: Cl.O=C(O)[C@H]1NCC[C@@H]1c1cccc(Cl)c1 [1d, (2S,3R)-2-Carboxy-3-(3-chlorophenyl)pyrrolidin-1-ium chloride]

KA IC50 (native KA receptors): >100 µM
IC50 (native AMPA receptors): > 100 µM
SMILES: Cl.Cl.Nc1cccc([C@H]2CCN[C@@H]2C(=O)O)c1 [1f, (2S,3R)-3-(3-Aminophenyl)pyrrolidine-2-carboxylic acid dihydrochloride]

IC50 or Ki at the iGluRs (iGluRs): > 100 µM
KA IC50 (native KA receptors): >100 µM
IC50 (native AMPA receptors): > 100 µM
SMILES: Cl.NC(=O)c1cccc([C@H]2CCN[C@@H]2C(=O)O)c1 [1h, (2S,3R)-3-(3-Carbamoylphenyl)-2-carboxypyrrolidin-1-ium chloride]

IC50 or Ki at the iGluRs (iGluRs): > 100 µM
KA IC50 (native KA receptors): >100 µM
IC50 (native AMPA receptors): > 100 µM
SMILES: Cl.O=C(O)[C@H]1NCC[C@@H]1c1cccc(B(O)O)c1 [1i, (2S,3R)-3-(3-Boronophenyl)pyrrolidine-2-carboxylic acid hydrochloride]
